Assay outcomes from PubChem.
A selection: hits, their analogues and other compounds. The true share with any hit is near 2.9%.
ATG4B inh – ATG4B (human) cysteine protease inhibition | Q9Y4P1 | ATG4B cleavage of LC3-PLA2, NBD-HPC fluorescence, 1 h | AID 504462 | inhibition, % at 8.33 µM | 340,000 compounds, 0.51% hits; in the data active = inhibition above about 40%
TCR-CD3 inh – human TCR-CD3 binding inhibition | TAMRA-labeled TCR probe fluorescence, biochemical | inhibition, % at 9.4 µM | 360,000 compounds, 0.37% hits; in the data active = inhibition above about 19%;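 note: recombinant mutant TCR 2C K166C tagged with TAMRA read by polarization; 0% = receptor in buffer alone and 100% = receptor with positive control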
SIAE inh – blocks human sialic acid acetylesterase; inhibition, % at 9.66 µM; SIAE FP-Rh probe binding, fluorescence polarization; 370,000 compounds, 0.69% hits;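 active = inhibition above a cutoff: mean of compounds within the control limits plus 3 SD of those, cut at about 17% in these data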;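 note: 0% = plate median of compound wells and 100% = probe without SIAE protein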
PRMT1 FP inh – blocks human protein arginine methyltransferase 1; Q99873; recombinant PRMT1, activity-based probe fluorescence polarization; inhibition, % at 2.79 µM; 370,000 compounds, 1.3% hits;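 active = inhibition above about 21% made by adding two undisclosed values, limit read from the data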
HTRA1 inhibitor – inhibitors of human serine peptidase HTRA1. recombinant HTRA1, FP-rhodamine activity-based probe, fluorescence polarization. inhibition, % at 5.96 µM. 340,000 compounds, 0.5% hits. AID 504803; in the data active = inhibition above about 36%;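 note: 0% = enzyme with DMSO and 100% = wells lacking enzyme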
ABHD4 inh – inhibitors of mouse ABHD4; Q8VD66; purified mABHD4, FP-Rh probe fluorescence polarization; inhibition, % at 8.92 µM; 370,000 compounds, 0.54% hits;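 active = inhibition exceeding the mean over every tested compound plus 3 SD, cut at about 30% in these data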;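 note: 0% = plate median of compound wells and 100% = S159A mutant with DMSO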
Target sequence (Q8VD66 whole entry, looked up): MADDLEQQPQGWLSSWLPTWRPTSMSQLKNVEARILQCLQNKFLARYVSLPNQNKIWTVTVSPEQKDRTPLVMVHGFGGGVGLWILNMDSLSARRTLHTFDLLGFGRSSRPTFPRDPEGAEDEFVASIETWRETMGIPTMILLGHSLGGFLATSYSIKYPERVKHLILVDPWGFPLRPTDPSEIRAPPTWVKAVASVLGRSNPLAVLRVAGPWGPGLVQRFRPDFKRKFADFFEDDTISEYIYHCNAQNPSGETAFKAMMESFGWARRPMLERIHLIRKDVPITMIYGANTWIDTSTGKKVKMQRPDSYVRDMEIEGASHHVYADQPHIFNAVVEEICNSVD
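Test system: mABHD4 protein; Read-out basis: % inhibition; Incubation: 45 min + 60 min at 25 °C; Repeats: single replicate; Technique: fluorescence polarization with parallel and perpendicular emission, 525/598 nm; Compound: 8.92 µM, single dose; Benchmarks: full inhibition S159A mutant plus DMSO, zero as sample-well median.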
PRMT1 inh conf – confirmation of human PRMT1 inhibitors; shares compounds with PRMT1 FP inh; recombinant His-PRMT1, activity-based probe fluorescence polarization; inhibition, % at 2.79 µM; 3,300 compounds, 42% hits;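 active = mean inhibition across replicates above the hit cutoff derived for the earlier primary screen, cut at about 22% in these data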
* = called active by the depositor; x = not tested or not shown.

SMILES	ATG4B inh	TCR-CD3 inh	SIAE inh	PRMT1 FP inh	HTRA1 inhibitor	ABHD4 inh	PRMT1 inh conf
O=C(COC(=O)c1cc(-c2ccco2)nc2ccccc12)NCc1ccccc1	0	-1	-2	36*	-15	-2	9
COc1ccc(/C=C2\SC(c3ccc(C)cc3)=NC2=O)cc1OC	-9	3	-10	19	-14	4	x
COc1ccc(CCNS(=O)(=O)c2cccc3nsnc23)cc1OC	8	4	-1	0	4	5	x
COC(=O)C[C@@H]1CC[C@H]2[C@H](COc3ccc(NC(=O)c4ccc(OC)cc4)cc3C(=O)N2C)O1	x	x	-3	1	x	3	x
CCN(CC)C(=O)CSc1nnc(COc2ccc(OC)cc2)n1N	8	-4	7	2	4	3	x
O=C(CCCn1c(=S)[nH]c2cc3c(cc2c1=O)OCO3)N1CCN(c2ccccc2)CC1	38	10	0	-1	3	3	x
CN(C)CCCNC(=O)C[C@@H]1CC[C@@H]2[C@H](COc3ccc(NC(=O)c4cccc(F)c4)cc3C(=O)N2C)O1	x	x	3	0	x	2	x
O=C(CC1NC(=O)NC1=O)Nc1ccc(Cl)cc1 (configuration not stated)	-4	2	3	-3	3	-1	x
NS(=O)(=O)c1ccc(-c2ccc(/C=N/Nc3ccc(C(=O)O)cc3)o2)cc1	-11	-8	-4	7	-3	18	x
O=C1C2C3C=CC(CNS(=O)(=O)c4ccccc4)(O3)C2C(=O)N1c1ccc(Cl)cc1 (configuration not stated)	1	-3	2	80*	3	1	69*
O=C1C=CC(=O)N1c1ccc2c(c1)C(NC(=O)C(F)(F)F)c1ccccc1-2 (configuration not stated)	-15	-10	-18	91*	-28	-1	87*
Fc1ccc(-c2n[nH]c(=S)n2/N=C/c2c[nH]c3ccccc23)cc1	0	-2	-1	31*	-7	1	22*
CCN(CC)CCNC(=O)CSc1c2c(nc3cc(Cl)ccc13)CCCC2	-2	-4	-2	14	-30	3	x
CCOC(=O)c1sc2nc(-c3ccco3)c3c(c2c1N)CC(C)(C)OC3	5	1	3	41*	2	20	43*
COc1cccc(C(=O)N2CCC(Oc3cccnc3)CC2)c1	x	x	3	0	x	4	x
CCOC(=O)C1CCN(c2nc(N)c3c(N)nc(SCC(=O)O)cc3c2C#N)CC1	-6	7	-2	55*	15	26	26*
O=C(CSc1nnc(-c2ccccn2)n1-c1ccccc1)c1ccc2c(c1)OCO2	x	x	-1	-1	x	5	x
S=C(Nc1ccccc1I)OC1CCC12CCC(c1ccccc1)CC2 (configuration not stated)	x	x	-1	-5	x	0	x
COc1cc(/C=C/C(=O)O)cc(S(=O)(=O)NC2CCCC2)c1OC	-4	-13	-1	-2	3	-3	x
CCCCn1c(N)c(N(CCC(C)C)C(=O)C2=COCCO2)c(=O)[nH]c1=O	1	-5	7	5	4	-8	x
CC(=O)Nc1ccc(S(=O)(=O)N[C@@H](C)C(=O)N2CCN(c3ccccn3)CC2)cc1	-7	2	2	38*	4	-7	23*
COc1ccc(NC(=S)NCCCN2CCCC2)cc1Cl	-1	7	6	11	6	0	x
CCCCN1CCN(C(=O)Cn2c(=O)c3ccccc3n(CC)c2=O)CC1	x	x	3	-3	x	2	x
Cc1cc(C)c(C)c(S(=O)(=O)N2C(=S)NC(=O)C2CC(C)C)c1C (configuration not stated)	1	-5	-7	2	-3	-1	x
O=C(Nc1ccc(C(=O)O)cc1)/C(=C\c1ccco1)NC(=O)c1ccc(Br)o1	12	15	3	25*	0	7	-4
SMILES	ATG4B inh	TCR-CD3 inh	SIAE inh	PRMT1 FP inh	HTRA1 inhibitor	ABHD4 inh	PRMT1 inh conf
CC[n+]1c(/C=C2\C=C(C)CC(C)(C)C2)sc2ccccc21	7	3	-3	44*	6	14	16
Cc1ccc(N2CSC3=C(C#N)C(c4cccs4)CC(=O)N3C2)cc1 (configuration not stated)	33	1	-3	52*	-2	12	34*
COC(=O)[C@]12C[C@H](CC(=O)NCCC(C)C)C(=O)N(Cc3ccccc3)C1=C[C@H](C(C)(C)C)O[C@@H]2C	x	3	-4	-3	x	0	x
Cc1ccc(NC(=O)CSc2nc(N)cc(=O)[nH]2)cc1S(=O)(=O)N1CCCCC1	-3	0	-3	44*	2	-14	0
CN(C)c1ccc(N2C(=O)CC(Sc3ccccc3C(=O)O)C2=O)cc1 (configuration not stated)	-1	-1	14	82*	-3	20	43*
COc1ccc2ccccc2c1/C=N/N1C(=O)CSC1=S	-6	-5	-1	11	-16	6	x
CC1CC2=C(NC(=S)NC2c2ccc(F)cc2)/C(=C/c2ccc(F)cc2)C1 (configuration not stated)	-1	4	0	49*	-15	6	22*
CCN(CC)C(=O)CSc1nnc2nnc3cc(OC)ccc3n12	-2	-10	6	29*	x	7	26*
CN1CCC(CNC(=O)Nc2csc3ccccc23)CC1	4	-8	2	42*	x	3	-1
CCN=C1SC(CC(=O)NCCc2ccc(OC)cc2)C(=O)N1CC (configuration not stated)	-3	-3	5	31*	2	4	-1
O=C(Cc1ccc(S(=O)(=O)N2CCOCC2)s1)Nc1nc2c(s1)CCCC2	6	-5	5	29*	-6	9	4
COC(=O)c1cccc(Cn2c(Cl)c(/C=N/Nc3ccccc3C)sc2=O)c1	10	4	4	79*	-3	4	1
CN[C@H]1C[C@H]2c3cc(-c4ccc5c(c4)OCO5)ccc3CCN2C[C@H]1[C@H](C)O	x	x	0	-4	x	4	x
Cc1cc(C)nc(SCCN2CCCCC2)n1	-4	1	-7	26*	10	-7	21
CCOc1ccc(N2C(=O)CC(NCCNc3ccc([N+](=O)[O-])cn3)C2=O)cc1 (configuration not stated)	-6	-3	-3	49*	-3	-8	7
CCN(CC)C(=O)CC[C@H]1CC[C@]2(CCCN(Cc3nccs3)C2)O1	x	x	7	0	x	-2	x
O=C1C(NC(=O)N2c3ccccc3C=Cc3ccccc32)CCCCN1Cc1ccc(Cl)cc1 (configuration not stated)	x	x	-4	5	x	-19	x
C=CCC[C@@H](Cc1ccc(F)cc1)C(=O)OC[C@@H](NC(=O)[C@@H](CC=C)CC(=O)N(CCO)Cc1ccccc1)c1ccccc1	25	-4	-14	0	-62	-36	x
CC(C)C1Cc2c(C#N)c(N)sc(=S)c2CO1 (configuration not stated)	-8	-4	0	48*	6	8	10
CN(CC#Cc1ccccc1)C(N)=NC(=O)/C=C/c1cccc(C(F)(F)F)c1	x	x	-1	6	x	-2	x
Cc1ccc(Cn2cc(CN(C)S(=O)(=O)c3ccccc3Br)nn2)cc1	x	x	-2	1	x	5	x
